Data set [1] is described as follows: Elimination rate constant in rhesus monkey plasma at 202 to 7690 ug administered via intranasal nebulization for 8 mins by LC-MS method. Particulars: inhaled or intranasal; call rule not given here. The data set is classed as ADME, cell-free, Macaca mulatta. The gist of the method:
(§1)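 Four male rhesus macaques, 5 years old, 9–13 kg, under Telazol (4–5 mg/kg IM) then IV propofol. Dose in propylene glycol given by face mask from a pediatric nebulizer for 8 min. Lumbar CSF collected by passive drip at 60 and 120 min; blood-tinged CSF excluded. Plasma solid-phase extracted with ethyl acetate. LC-MS/MS in duplicate against an internal standard and a 0.8–10 pg/ml calibration curve. ke = (lnC1 − lnC2)/(t2 − t1), confirmed by semi-log regression; t1/2 = 0.693/ke.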

Data set [2] deals with Rhesus monkey. Briefly: In vivo antagonist activity at OXTR in rhesus monkey assessed as concentration in CSF required to displace endogenous oxytocin at 6.15, im. In kind it is functional, Macaca mulatta. The gist of the method: (§2)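 Estimated OXTR-relevant CSF targets for male rhesus macaques. Values come from OT levels before and after aerosolized IN OT (24 IU) reported in earlier work. They assume a 10 ml total CSF volume and scale from the in vitro Ki, which was measured by displacing 2 nM [3H]OT.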

In data set [3] the test system is Rhesus monkey. Briefly: In vivo antagonist activity at OXTR in rhesus monkey assessed as concentration in CSF required to displace endogenous oxytocin at 7.69 mg administered via intranasal nebulization for 8 mins. The data set is classed as functional, Macaca mulatta. The gist of the method:
as §2

Data set [4] concerns Rhesus monkey. Nature of the data set: Activity at OXTR in rhesus monkey assessed as concentration in CSF required to elicit behavioral effects at 6.15, im. The data set is classed as functional, Macaca mulatta. In short, it runs like this: as §2
Data set [5] has as its system Rhesus monkey. Briefly: Activity at OXTR in rhesus monkey assessed as concentration in CSF required to elicit behavioral effects at 7.69 mg administered via intranasal nebulization for 8 mins. In kind it is functional, Macaca mulatta. In short, it runs like this: as §2
Data set [6] is described as follows: Cmax in rhesus monkey CSF at 202 ug administered via intranasal nebulization for 8 mins by LC-MS method. In kind it is ADME, Macaca mulatta, Cerebrospinal fluid. More on the design: dose 202 ug, route nasal. Particulars: inhaled or intranasal. In short, it runs like this:
(§3)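 Four male rhesus macaques (5 yr, 9–13 kg) under IM Telazol, then IV propofol. Drug in propylene glycol (low 120 μg/ml, high 6.15 mg/ml) was aerosolised for 8 min by pediatric nebuliser through a face mask. Dose was taken from the nebuliser residue. Lumbar CSF was collected by passive drip at 60 and 120 min; blood-tinged samples were discarded. CSF was run unprocessed by LC-MS/MS in duplicate against an artificial-CSF calibration (0.8–10 pg/ml) with internal standard.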

Data set [7] can be described thus: Cmax in rhesus monkey CSF at 1650 ug, im by LC-MS method. In kind it is ADME, organism-based, Macaca mulatta, Cerebrospinal fluid. More on the design: dose 1650 ug, route intramuscular.
Data set [8] in a line: Half life in rhesus monkey plasma at 202 to 7690 ug administered via intranasal nebulization for 8 mins by LC-MS method. In kind it is ADME, cell-free, Macaca mulatta. Particulars: inhaled or intranasal. The gist of the method:
as §1

Data set [9] is described as follows: Half life in rhesus monkey CSF at 7690 ug administered via intranasal nebulization for 8 mins by LC-MS method. Particulars: in vivo, inhaled_or_intranasal. In kind it is ADME, Macaca mulatta, Cerebrospinal fluid. In short, it runs like this:
as §1

Data set [10] is described as follows: Cmax in rhesus monkey plasma at 202 ug administered via intranasal nebulization for 8 mins by LC-MS method. More on the design: dose 202 ug, route nasal. In kind it is ADME, cell-free, Macaca mulatta. Particulars: inhaled or intranasal. The gist of the method:
(§4)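 Anesthetised male rhesus macaques (Telazol IM, propofol IV) inhaled drug in propylene glycol (low 120 μg/ml, high 6.15 mg/ml) by pediatric nebuliser and face mask for 8 min; dose was taken from nebuliser residue. Plasma (stored −80 C) was spiked with internal standard and extracted by solid-liquid extraction with ethyl acetate, then dried and redissolved in water/methanol/formic acid 70:30:0.1. It was measured in duplicate by C18 LC-MS/MS against a rhesus-plasma calibration. Recovery was about 86%.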

Data set [11] in a line: Cmax in rhesus monkey CSF at 7690 ug administered via intranasal nebulization for 8 mins by LC-MS method. More on the design: dose 7690 ug, route nasal. Particulars: inhaled or intranasal. In kind it is ADME, Macaca mulatta, Cerebrospinal fluid. In short, it runs like this:
as §3

Data set [12] can be described thus: Cmax in rhesus monkey plasma at 6150 ug, im by LC-MS method. More on the design: dose 6150 ug, route intramuscular. The data set is classed as ADME, organism-based, Macaca mulatta. The gist of the method:
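Anesthetised male rhesus macaques (n=2; Telazol IM, propofol IV) received 6.15 mg in propylene glycol (6.15 mg/ml) injected into the inner thigh muscle. Plasma was spiked with internal standard and extracted by solid-liquid extraction with ethyl acetate, then redissolved in water/methanol/formic acid 70:30:0.1. It was quantified in duplicate by C18 LC-MS/MS against a rhesus-plasma calibration curve.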

Data set [13] is described as follows: Tmax in rhesus monkey plasma at 6150 ug, im by LC-MS method. The data set is classed as ADME, organism-based, Macaca mulatta. The gist of the method: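 Male rhesus macaques (5 yr, 9–13 kg), anaesthetised with Telazol IM then IV propofol drip, given 6.15 mg in propylene glycol (6.15 mg/ml) into inner thigh muscle (n=2). Plasma separated, stored −80 C, extracted by solid-liquid phase with ethyl acetate plus internal standard. LC-MS/MS (C18, water/methanol/formic acid) in duplicate against calibration curve in rhesus plasma; time of maximum plasma concentration taken.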

The nature of data set [14]: Tmax in rhesus monkey plasma at 7690 ug administered via intranasal nebulization for 8 mins by LC-MS method. The data set is classed as ADME, cell-free, Macaca mulatta. Particulars: inhaled or intranasal. The gist of the method: as §1
A short description of data set [15]: Elimination rate constant in rhesus monkey CSF at 7690 ug administered via intranasal nebulization for 8 mins by LC-MS method. Particulars: in vivo, inhaled_or_intranasal. The data set is classed as ADME, Macaca mulatta, Cerebrospinal fluid. The gist of the method: as §1
A short description of data set [16]: Tmax in rhesus monkey plasma at 202 ug administered via intranasal nebulization for 8 mins by LC-MS method. Particulars: inhaled or intranasal. In kind it is ADME, cell-free, Macaca mulatta. In short, it runs like this:
as §1

Data set [17] can be described thus: Cmax in rhesus monkey plasma at 7690 ug administered via intranasal nebulization for 8 mins by LC-MS method. The data set is classed as ADME, cell-free, Macaca mulatta. Particulars: inhaled or intranasal. More on the design: dose 7690 ug, route nasal. The gist of the method:
as §4

Data set [18] can be described thus: Tmax in rhesus monkey CSF at 7690 ug administered via intranasal nebulization for 8 mins by LC-MS method. The data set is classed as ADME, Macaca mulatta, Cerebrospinal fluid. Particulars: inhaled or intranasal. The gist of the method:
as §1

Data set [19] in a line: Tmax in rhesus monkey CSF at 202 ug administered via intranasal nebulization for 8 mins by LC-MS method. The data set is classed as ADME, Macaca mulatta, Cerebrospinal fluid. Particulars: inhaled or intranasal. In short, it runs like this: as §1
Data set [20] in a line: Drug uptake in Sprague-Dawley rat skull at 126 to 295 uCi, iv administered as 30 mins bolus infusion after 15 to 90 mins by PET imaging method. The data set is classed as ADME, organism-based. Particulars: in vivo.
The next data set relates to Brain. Briefly: Drug uptake in Sprague-Dawley rat brain at 126 to 295 uCi, iv administered as 30 mins bolus infusion after 15 to 90 mins by PET imaging method. In kind it is ADME, organism-based. Particulars: in vivo.
The nature of data set [21]: Drug uptake in Sprague-Dawley rat muscle at 340 to 390 uCi, im up to 120 mins by PET imaging method. In kind it is ADME, organism-based, Muscle tissue. Particulars: in vivo, 2 h. The gist of the method:
(§5)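 Female Sprague-Dawley rats, 200–330 g, under 4–5% isoflurane in oxygen. [18F]tracer, 340–390 μCi in 100 μl, injected IM just above the knee of the hind leg. PET starting 15 min post injection, 2 h scan, with 7 min Co-57 transmission scan. Time-activity curves of mean nCi/cc, n=3.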

Data set [22] can be described thus: Drug uptake in Sprague-Dawley rat muscle at 126 to 295 uCi, iv administered as 30 mins bolus infusion after 15 to 90 mins by PET imaging method. The data set is classed as ADME, organism-based, Muscle tissue. Particulars: in vivo.
A short description of data set [23]: Drug uptake in Sprague-Dawley rat skull at 340 to 390 uCi, im up to 120 mins by PET imaging method. Particulars: in vivo, 2 h. The data set is classed as ADME, organism-based. The gist of the method: as §5
The next data set deals with T1, Oxytocin receptor (Homo sapiens, UniProt P30559).
T1 sequence (P30559 whole entry): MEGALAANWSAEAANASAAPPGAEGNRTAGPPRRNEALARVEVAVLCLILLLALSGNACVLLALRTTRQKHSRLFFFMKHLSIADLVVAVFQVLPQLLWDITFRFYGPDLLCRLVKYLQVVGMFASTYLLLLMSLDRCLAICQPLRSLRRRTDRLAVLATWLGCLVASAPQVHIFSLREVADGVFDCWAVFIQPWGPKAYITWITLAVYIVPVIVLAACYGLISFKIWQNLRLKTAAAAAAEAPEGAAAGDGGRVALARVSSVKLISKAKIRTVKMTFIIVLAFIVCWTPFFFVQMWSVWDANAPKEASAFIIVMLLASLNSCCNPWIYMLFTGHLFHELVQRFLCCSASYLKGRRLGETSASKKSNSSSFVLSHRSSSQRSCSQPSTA
Nature of the data set: Displacement of [3H]Oxytocin from human OXTR expressed in CHO cell membranes after 90 mins by liquid scintillation counting method.

Each structure is given as a SMILES string.

Here are results for 3 compounds from ChEMBL document CHEMBL4000173, “An evaluation of central penetration from a peripherally administered oxytocin receptor selective antagonist in nonhuman primates” (Bioorg Med Chem, 2017).

On to `CS(=O)(=O)N1CCC(Oc2ccc(CC(=O)N3CCC(N4C(=O)CCc5ccccc54)CC3)c(OCCF)c2)CC1`, for which the k el at 8 min in data set [1] was 0.0004 s⁻¹. Moreover, the Activity in the data set on Rhesus monkey [2] stood at 56 pM; in the data set on Rhesus monkey [3] it was 56 pM; in the data set with Rhesus monkey [4], 24 pM; with Rhesus monkey [5], 24 pM. In addition, the Cmax worked out at 0.00736 ng/mL in data set [6]; 0.478 ng/mL in data set [7]; 1.16 ng/mL in data set [10]; 0.0972 ng/mL in data set [11]; 740 ng/mL in data set [12]; 156 ng/mL in data set [17]. The same compound had a half-life in data set [8] of 0.483 h. This compound also displayed a t1/2 in data set [9] of 1.6 h. Also, the Tmax in data set [13] is 1 h; in data set [14], 0.25 h; in data set [16], 5 min; in [18], 1 h; in [19], 2 h. Besides, the Kel in data set [15] came to 0.007 min⁻¹.
Regarding `CS(=O)(=O)N1CCC(Oc2ccc(CC(=O)N3CCC(N4C(=O)CCc5ccccc54)CC3)c(OCC[18F])c2)CC1`, the Drug uptake entry (in [20]; in the data set on Brain; in [21]; in data set [22]; in data set [23]) was “Active” throughout.
For `Cc1ccccc1N1CCN(S(=O)(=O)CC23CCC(CC2NC(=O)C(N)CCS(C)(=O)=O)C3(C)C)CC1` (stereo not given), the affinity on Oxytocin receptor, expressed as Ki, was 17 nM.
